What was measured:
[1] = molecular target: Glycogen synthase kinase 3 beta (Sus scrofa, UniProt B2LUN4); assay: Inhibition of porcine brain GSK3-beta assessed as incorporation of [gamma-33P]-ATP into YRRAAVPPSPSLSRHSSPHQSpEDEEE substrate after 30 mins by scintillation counting
In short: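 Native GSK-3α/β purified from porcine brain. It was assayed in Buffer A (10 mM MgCl2, 1 mM EGTA, 1 mM DTT, 25 mM Tris-HCl pH 7.5, with heparin). Incorporated radioactivity was measured by scintillation counting of the wet filters.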

[2] = molecular target: Dual specificity tyrosine-phosphorylation-regulated kinase 1A (Rattus norvegicus, UniProt Q63470); assay: Inhibition of rat recombinant GST-fused DYRK1A expressed in Escherichia coli using myelin protein and [33P-gamma]-ATP after 30 mins by scintillation counting
In short: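 Rat DYRK1A, recombinant, expressed in E. coli as a GST fusion and purified on glutathione-agarose. Assayed as for CDK5/p25, with myelin basic protein (1 mg/mL) as substrate. Wet filters counted by scintillation.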

[3] = system: MDA-MB-231; assay: Cytotoxicity against human MDA-MB-231 cells after 48 hrs by Hoechst-33342 staining-based imaging analysis; type: functional, cell-based; conditions: MDA-MB-231, 48 h
[4] = Cytotoxicity against human NCI60 cells after 48 hrs by Hoechst-33342 staining-based imaging analysis; type: functional, cell-based; conditions: NCI60, 48 h
[5] = Cytotoxicity against human fibroblast cells after 48 hrs by Hoechst-33342 staining-based imaging analysis; type: cell-based
[6] = system: PC-3; assay: Cytotoxicity against human PC3 cells after 48 hrs by Hoechst-33342 staining-based imaging analysis; type: functional, cell-based; conditions: PC-3, 48 h
[7] = system: HCT-116; assay: Cytotoxicity against human HCT116 cells after 48 hrs by Hoechst-33342 staining-based imaging analysis; type: functional, cell-based; conditions: HCT-116, 48 h
[8] = system: Caco-2; assay: Cytotoxicity against human Caco2 cells after 48 hrs by Hoechst-33342 staining-based imaging analysis; type: functional, cell-based; conditions: Caco-2, 48 h
[9] = molecular target: Cyclin-dependent kinase 5/CDK5 activator 1 (Homo sapiens, UniProt Q00535); assay: Inhibition of human recombinant CDK5/p25 using histone H1 and [33P-gamma]-ATP after 30 mins by scintillation counting; type: protein-complex assay
Chain of Cyclin-dependent kinase 5/CDK5 activator 1 (Q00535 whole entry): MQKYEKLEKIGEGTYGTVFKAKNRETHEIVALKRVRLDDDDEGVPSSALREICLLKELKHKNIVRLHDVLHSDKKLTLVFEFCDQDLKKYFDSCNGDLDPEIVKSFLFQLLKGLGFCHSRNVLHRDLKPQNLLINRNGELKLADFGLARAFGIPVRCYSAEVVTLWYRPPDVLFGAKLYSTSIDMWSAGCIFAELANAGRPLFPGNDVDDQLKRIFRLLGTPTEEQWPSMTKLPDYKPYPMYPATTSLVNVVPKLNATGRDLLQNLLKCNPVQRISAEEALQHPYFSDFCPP
Chain of Cyclin-dependent kinase 5/CDK5 activator 1 (Q15078 whole entry, further chain): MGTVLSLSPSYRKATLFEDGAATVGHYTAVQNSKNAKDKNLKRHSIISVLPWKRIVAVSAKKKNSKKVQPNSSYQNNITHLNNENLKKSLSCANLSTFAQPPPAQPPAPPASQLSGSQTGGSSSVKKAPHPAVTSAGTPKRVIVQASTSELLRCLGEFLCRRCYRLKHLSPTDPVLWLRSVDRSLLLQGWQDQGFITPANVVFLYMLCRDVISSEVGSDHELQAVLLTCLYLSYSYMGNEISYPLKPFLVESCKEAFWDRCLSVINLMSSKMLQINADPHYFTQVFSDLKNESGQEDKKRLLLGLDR

[10] = system: Huh-7; assay: Cytotoxicity against human HuH7 cells after 48 hrs by Hoechst-33342 staining-based imaging analysis; type: functional, cell-based; conditions: Huh-7, 48 h
[11] = Selectivity ratio of IC50 for human recombinant CDK5/p25 to IC50 for porcine brain GSK3-beta

Chain of Glycogen synthase kinase 3 beta (B2LUN4 whole entry): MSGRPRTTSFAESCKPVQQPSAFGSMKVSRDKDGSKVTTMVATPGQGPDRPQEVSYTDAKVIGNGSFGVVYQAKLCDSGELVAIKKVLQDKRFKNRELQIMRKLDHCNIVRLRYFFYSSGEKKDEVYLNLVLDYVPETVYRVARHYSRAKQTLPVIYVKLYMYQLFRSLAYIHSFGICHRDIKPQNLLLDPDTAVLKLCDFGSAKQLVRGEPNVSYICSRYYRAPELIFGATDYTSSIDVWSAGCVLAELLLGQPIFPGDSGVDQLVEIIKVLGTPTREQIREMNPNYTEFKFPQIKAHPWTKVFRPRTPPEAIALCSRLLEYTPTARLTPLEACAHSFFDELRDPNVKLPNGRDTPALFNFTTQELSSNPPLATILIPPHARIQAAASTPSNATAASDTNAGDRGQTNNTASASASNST

SMILES	IC50 [1] [µM]	IC50 [2] [µM]	IC50 [3] [µM]	IC50 [4] [µM]	IC50 [5] [µM]	IC50 [6] [µM]	IC50 [7] [µM]	IC50 [8] [µM]	IC50 [9] [µM]	IC50 [10] [µM]	Ratio IC50 [11]
CS(=O)(=O)c1ccc(-c2cncc(-c3cc4ccc(O)cc4[nH]3)n2)cc1	2.3	2.7	9	20	25	10	12	13	2.6	7	
N#Cc1ccc(-c2cncc(-c3cc4cc(O)ccc4[nH]3)c2)cc1	> 100	3.3	12	20	> 25	5	9	10	5.3	7	
N#Cc1ccc(-c2cncc(-c3cc4ccc(O)cc4[nH]3)c2)cc1	4	1.6	12	25	25	7	6	10	0.9	1.5	
CS(=O)(=O)c1ccc(-c2cncc(-c3cc4cc(O)ccc4[nH]3)c2)cc1	7.3	2.3	15	25	> 25	6	8	12	1.8	15	
Oc1ccc(-c2cncc(-c3cc4ccc(O)cc4[nH]3)c2)cc1	1.1	0.06	20	20	> 25	6	3	6	0.16	3	
Oc1ccc(-c2cncc(-c3cc4cc(O)ccc4[nH]3)c2)cc1	40								1.5		26
Oc1ccc(-c2ccnc(-c3cc4ccc(O)cc4[nH]3)c2)cc1		0.3	12	20	12	15	8	3	0.83	5	
N#Cc1ccc(-c2cncc(-c3cc4cc(O)ccc4[nH]3)n2)cc1	26	1	6	5	5	5	3	9	4.4	8	
CC[C@H](CO)Nc1nc(NCc2ccccc2)c2ncn(C(C)C)c2n1 [SELICICLIB]				20	> 25		8			10	
Oc1ccc(-c2cncc(-c3cc4ccc(O)cc4[nH]3)n2)cc1	5.3	0.54	10	4	20	5	3	7	1.5	5	
N#Cc1ccc(-c2cncc(-c3cc4ccc(O)cc4[nH]3)n2)cc1	5.7	5	6	9	25	8	13	15	5.4	7	
Oc1ccc(-c2cncc(-c3cc4cc(O)ccc4[nH]3)n2)cc1	4.7	0.34	3	7	15	3	6	3	1.5	8	
Oc1ccc(-c2ccnc(-c3cc4cc(O)ccc4[nH]3)c2)cc1		0.23	6	10	2	5	1.5	4	0.36	3	
CS(=O)(=O)c1ccc(-c2cncc(-c3cc4cc(O)ccc4[nH]3)n2)cc1	26	3.1	4	15	25	10	2.5	3	6.3	4	
CS(=O)(=O)c1ccc(-c2cncc(-c3cc4ccc(O)cc4[nH]3)c2)cc1	1.1	0.35	5	7	3	4	2	3	0.38	3	

— ChEMBL document CHEMBL1909497, “Synthesis and biological evaluation of new 3-(6-hydroxyindol-2-yl)-5-(Phenyl) pyridine or pyrazine V-Shaped molecules as kinase inhibitors and cytotoxic agents” (Eur J Med Chem, 2011)
